Measurements taken from ChEMBL document CHEMBL5223160, “Lipase-Catalyzed Synthesis and Biological Evaluation of N-Picolineamides as Trypanosoma cruzi Antiproliferative Agents” (ACS Med Chem Lett, 2023).
Calls of active or inactive are those of the source. The calls are words filed in the database; no cut-off is given here.

How the values were obtained:
Vero = assay: Cytotoxicity against african green monkey Vero cells at 10 to 600 uM incubated for 72 hrs by resazurin dye based fluorescence assay; format: toxicity, cell-based; details: chlorocebus sabaeus, dose 10-600 µM
Outline: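 Vero cells were exposed to compounds at 10–600 μM for 72 h at 37 °C. Viability was read by resazurin fluorescence at 590 nm. CC50 was taken as the concentration reducing cell proliferation by 50%, reported ± standard deviation.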

Trypanosoma cruzi [1] = assay: Antitrypanosomal activity against GFP-expressing intracellular Trypanosoma cruzi Y trypomastigotes infected in african green monkey Vero cells assessed as inhibition of parasite proliferation incubated for 72 hrs by fluorescence based microplate reader analysis
Trypanosoma cruzi [2] = assay: (§1) Antitrypanosomal activity against GFP-expressing intracellular Trypanosoma cruzi Y trypomastigotes infected in african green monkey Vero cells assessed as decrease in number of amastigotes/100 cells incubated for 72 hrs by fluorescence based microplate reader analysis; format: functional, organism-based
Outline: (§2)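 Vero cells infected with GFP-expressing T. cruzi Y-strain parasites. After parasite removal, compounds were added at one-tenth of their Vero CC50. At 72 h postinfection, cells were lysed and parasite fluorescence was read. Percentage of infected cells and amastigotes per 100 cells were also determined, with nifurtimox as reference.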

Trypanosoma cruzi [3] = assay: Antitrypanosomal activity against GFP-expressing intracellular Trypanosoma cruzi Y trypomastigotes infected in african green monkey Vero cells assessed as decrease in infection level incubated for 72 hrs by fluorescence based microplate reader analysis; format: functional, organism-based; outline: as §2
Trypanosoma cruzi [4] = assay: as §1, with “reduction” for “decrease”, “infected cell percentage at 20 uM” for “number of amastigotes/100 cells”, “hrs in the presence of nifurtimox” for “hrs”; format: functional, organism-based
Outline: (§3)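 GFP T. cruzi Y-infected Vero cells were cotreated after parasite removal with nifurtimox at 35 μM plus test compound at 20 μM or 40 μM. At 72 h postinfection, percentage of infected cells was determined against nontreated infected controls. Significance was set at p < 0.05.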

Trypanosoma cruzi [5] = assay: as §1, with “reduction” for “decrease”, “infected cell percentage at 40 uM” for “number of amastigotes/100 cells”, “hrs in the presence of nifurtimox” for “hrs”; format: functional, organism-based; outline: as §3

| SMILES | Activity (Vero) | also measured |
| --- | --- | --- |
| CCCCCCCCCCCC(=O)NCc1cccnc1 | Non-Toxic |  |
| CCCCC/C=C/C/C=C/CCCCCCCC(=O)O | Toxic |  |
| CCCCCCCCCCCCCCCCCC(=O)NCc1ccccn1 | Non-Toxic | IC50 (Trypanosoma cruzi [1]): 16.4 µM; Activity (Trypanosoma cruzi [2]): Active; Activity (Trypanosoma cruzi [3]): Active; Activity (Trypanosoma cruzi [4]): Active |
| CCCCCCCC/C=C/CCCCCCCC(=O)NCc1ccncc1 | Non-Toxic |  |
| CCCCCCCC/C=C\CCCCCCCC(=O)NCc1ccccn1 | Non-Toxic |  |
| CCCCCCCCCCCCCCCCCC(=O)NCc1cccnc1 | Non-Toxic |  |
| CCCCCCCCCCCCCCCC(=O)NCc1ccncc1 | Non-Toxic |  |
| CCCCC/C=C\C/C=C\CCCCCCCC(=O)NCc1cccnc1 | Non-Toxic |  |
| CC/C=C\C/C=C\C/C=C\CCCCCCCC(=O)NCc1ccccn1 | Non-Toxic |  |
| CCCCCCCCC/C=C\CCCCCCC(=O)O | Toxic |  |
| CCCCCCCCCCCC(=O)NCc1ccncc1 | Non-Toxic |  |
| CCCCCCCC/C=C/CCCCCCCC(=O)NCc1cccnc1 | Non-Toxic |  |
| CCCCCC(=O)NCc1ccncc1 | Non-Toxic |  |
| CCCCCCCCCCCC(=O)NCc1ccccn1 | Non-Toxic | IC50 (Trypanosoma cruzi [1]): > 100 µM |
| CCCCCCCC/C=C\CCCCCCCC(=O)NCc1cccnc1 | Non-Toxic |  |
| CC/C=C/C/C=C/C/C=C/CCCCCCCC(=O)O | Toxic |  |
| CCCCC/C=C\C/C=C\CCCCCCCC(=O)NCc1ccccn1 | Non-Toxic |  |
| CC/C=C\C/C=C\C/C=C\CCCCCCCC(=O)NCc1cccnc1 | Non-Toxic |  |
| CCCCCCCC/C=C/CCCCCCCC(=O)NCc1ccccn1 | Non-Toxic | IC50 (Trypanosoma cruzi [1]): 47.6 µM; Activity (Trypanosoma cruzi [2]): Active; Activity (Trypanosoma cruzi [3]): Active; Activity (Trypanosoma cruzi [5]): Active |
| CCCCCCCCCCCCCCCCCC(=O)NCc1ccncc1 | Non-Toxic |  |
| CC(=O)NCc1ccncc1 | Non-Toxic |  |
